In brackets after ≈: the same amount, converted by molar mass. Activity calls are given as the source filed them. The calls are words filed in the database; no cut-off is given here.
Legend:
rhinovirus B14 [1] = assay: Tested for antirhinoviral activity against the rhinovirus serotype 14; assay type: functional, human rhinovirus type 14; details: Rhinovirus B
Outline: (§1)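 Selected compounds were tested across a 15-serotype rhinovirus panel: the five secondary serotypes plus 10 more. An MIC was recorded for each serotype. MIC80, the concentration inhibiting 80% of serotypes tested, was also derived from this panel.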

rhinovirus A50 [2] = assay: Tested for antirhinoviral activity against the rhinovirus serotype 50; assay type: functional; details: Rhinovirus A; outline: as §1
rhinovirus A1B [3] = assay: Tested for antirhinoviral activity against the rhinovirus serotype 1B; assay type: functional, human rhinovirus type 1b; details: Rhinovirus A; outline: as §1
rhinovirus A30 [4] = assay: Tested for antirhinoviral activity against the rhinovirus serotype 30; assay type: functional; details: Rhinovirus A; outline: as §1
rhinovirus B86 [5] = assay: Tested for antirhinoviral activity against the rhinovirus serotype 86; assay type: functional; details: Rhinovirus B; outline: as §1
rhinovirus A15 [6] = assay: Tested for antirhinoviral activity against the rhinovirus serotype 15; assay type: functional; details: Rhinovirus A; outline: as §1
rhinovirus A22 [7] = assay: Tested for antirhinoviral activity against the rhinovirus serotype 22; assay type: functional; details: Rhinovirus A; outline: as §1
rhinovirus A2 [8] = assay: Antirhinovirus activity was assessed and the maximum testable concentration that causes no apparent effects on the cell monolayers was determined against HRV-2 virus in vitro.; assay type: functional, human rhinovirus type 2
rhinovirus A25 [9] = assay: Tested for antirhinoviral activity against the rhinovirus serotype 25; assay type: functional; details: Rhinovirus A; outline: as §1
rhinovirus A41 [10] = assay: Tested for antirhinoviral activity against the rhinovirus serotype 41; assay type: functional; details: Rhinovirus A; outline: as §1
Human rhinovirus sp. = assay: Mean of MIC's was determined for the five types of virus like HRV-2, HRV-1A,HRV-22,HRV-41 and HRV-50; assay type: functional
Outline: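 MIC measured by plaque reduction against HRV-2 first. The value is the mean of the MICs across these five serotypes.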

rhinovirus A2 [11] = assay: Tested for antirhinoviral activity against the rhinovirus serotype 2; assay type: functional, human rhinovirus type 2; details: Rhinovirus A; outline: as §1
rhinovirus A67 [12] = assay: Tested for antirhinoviral activity against the rhinovirus serotype 67; assay type: functional; details: Rhinovirus A; outline: as §1
rhinovirus A21 [13] = assay: Tested for antirhinoviral activity against the rhinovirus serotype 21; assay type: functional; details: Rhinovirus A; outline: as §1
[14] = Partition coefficient (logP); assay type: physicochemical; details: octanol/water
rhinovirus A89 [15] = assay: Tested for antirhinoviral activity against the rhinovirus serotype 89; assay type: functional, human rhinovirus type 89; details: Rhinovirus A; outline: as §1
rhinovirus B6 [16] = assay: Tested for antirhinoviral activity against the rhinovirus serotype 6; assay type: functional; details: Rhinovirus B; outline: as §1
[17] = test system: human rhinovirus (15-serotype panel); assay: Antirhinovirus activity was determined by the ability to inhibit the growth of 80% of a panel of 15 human rhinovirus serotypes
Human rhinovirus 1A [18] = assay: Tested for antirhinoviral activity against the rhinovirus serotype 1A; assay type: functional; outline: as §1
rhinovirus A2 [19] = assay: Antirhinovirus activity was determined by the ability to inhibit the HRV-2 (human rhinovirus type -2) virus by plaque reduction assay in vitro; assay type: functional; details: Rhinovirus A
Outline: (§2)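 Plaque reduction assay against human rhinovirus type 2 (HRV-2), following an earlier reported method. The value is the MIC, the minimum inhibitory concentration.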

rhinovirus A1B [20] = assay: Tested for antirhinoviral activity against the rhinovirus serotype 1B; IA is inactive; assay type: functional, organism-based; details: human rhinovirus type 1b; outline: as §1
rhinovirus A25 [21] = assay: Tested for antirhinoviral activity against the rhinovirus serotype 25; IA is inactive; assay type: functional, organism-based; outline: as §1
rhinovirus A2 [22] = assay: Antiviral activity determined by ability to inhibit the HRV-2( human rhinovirus type -2) virus by plaque reduction assay in vitro; assay type: functional; details: Rhinovirus A; outline: as §2
rhinovirus A2 [23] = assay: Expanded antirhinoviral activity against the rhinovirus serotype 2; assay type: functional, human rhinovirus type 2; details: Rhinovirus A; outline: as §1
rhinovirus A21 [24] = assay: Expanded antirhinoviral activity against the rhinovirus serotype 21; assay type: functional; details: Rhinovirus A; outline: as §1
rhinovirus B14 [25] = assay: Expanded antirhinoviral activity against the rhinovirus serotype 14; assay type: functional, human rhinovirus type 14; details: Rhinovirus B; outline: as §1
rhinovirus A89 [26] = assay: Expanded antirhinoviral activity against the rhinovirus serotype 89; assay type: functional, human rhinovirus type 89; details: Rhinovirus A; outline: as §1
rhinovirus A25 [27] = assay: Expanded antirhinoviral activity against the rhinovirus serotype 25; assay type: functional; details: Rhinovirus A; outline: as §1
rhinovirus B86 [28] = assay: Expanded antirhinoviral activity against the rhinovirus serotype 86; assay type: functional; details: Rhinovirus B; outline: as §1
Human rhinovirus 1A [29] = assay: Expanded antirhinoviral activity against the rhinovirus serotype 1A; assay type: functional; outline: as §1
rhinovirus A50 [30] = assay: Expanded antirhinoviral activity against the rhinovirus serotype 50; assay type: functional; details: Rhinovirus A; outline: as §1
rhinovirus A41 [31] = assay: Expanded antirhinoviral activity against the rhinovirus serotype 41; assay type: functional; details: Rhinovirus A; outline: as §1
rhinovirus A22 [32] = assay: Expanded antirhinoviral activity against the rhinovirus serotype 22; assay type: functional; details: Rhinovirus A; outline: as §1
rhinovirus A1B [33] = assay: Expanded antirhinoviral activity against the rhinovirus serotype 1B; assay type: functional, human rhinovirus type 1b; details: Rhinovirus A; outline: as §1
rhinovirus B6 [34] = assay: Expanded antirhinoviral activity against the rhinovirus serotype 6; assay type: functional; details: Rhinovirus B; outline: as §1
rhinovirus A30 [35] = assay: Expanded antirhinoviral activity against the rhinovirus serotype 30; assay type: functional; details: Rhinovirus A; outline: as §1
rhinovirus A67 [36] = assay: Expanded antirhinoviral activity against the rhinovirus serotype 67; assay type: functional; details: Rhinovirus A; outline: as §1
rhinovirus A15 [37] = assay: Expanded antirhinoviral activity against the rhinovirus serotype 15; assay type: functional; details: Rhinovirus A; outline: as §1

MIC (rhinovirus B14 [1])	MIC (rhinovirus A50 [2])	MIC (rhinovirus A30 [4])	MIC (rhinovirus B86 [5])	MIC (rhinovirus A15 [6])	MIC (rhinovirus A22 [7])	MIC (rhinovirus A41 [10])	MIC (Human rhinovirus sp.)	MIC (rhinovirus A2 [11])	MIC (rhinovirus A67 [12])	MIC (rhinovirus A21 [13])	logP [14]	MIC (rhinovirus A89 [15])	MIC (rhinovirus B6 [16])	MIC80 [17]	MIC (Human rhinovirus 1A [18])	MIC (rhinovirus A2 [22])	Compound	MTL (rhinovirus A2 [8])	also measured
0.6 µM (≈ 0.197 µg/mL)	0.3 µM (≈ 0.0985 µg/mL)	0.05 µM (≈ 0.0164 µg/mL)	0.6 µM (≈ 0.197 µg/mL)	0.2 µM (≈ 0.0657 µg/mL)	0.2 µM (≈ 0.0657 µg/mL)	4.3 µM (≈ 1.41 µg/mL)	1.4 µM (≈ 0.46 µg/mL)	0.09 µM (≈ 0.0296 µg/mL)	0.2 µM (≈ 0.0657 µg/mL)	0.06 µM (≈ 0.0197 µg/mL)	4.4	0.06 µM (≈ 0.0197 µg/mL)	0.6 µM (≈ 0.197 µg/mL)	0.6 µM (≈ 0.197 µg/mL)	2 µM (≈ 0.657 µg/mL)	–	Cc1cc(CCCCCOc2ccc(C3=NCCO3)cc2C)on1	19 µM	MIC (rhinovirus A1B [3]): 0.3 µM (≈ 0.0985 µg/mL); MIC (rhinovirus A25 [9]): 6.7 µM (≈ 2.2 µg/mL); MIC (rhinovirus A2 [19]): 0.1 µM (≈ 0.0328 µg/mL)
0.7 µM (≈ 0.22 µg/mL)	1.5 µM (≈ 0.472 µg/mL)	0.3 µM (≈ 0.0943 µg/mL)	0.2 µM (≈ 0.0629 µg/mL)	1.5 µM (≈ 0.472 µg/mL)	0.9 µM (≈ 0.283 µg/mL)	15 µM (≈ 4.72 µg/mL)	5.2 µM (≈ 1.63 µg/mL)	1.1 µM (≈ 0.346 µg/mL)	2.4 µM (≈ 0.755 µg/mL)	1.2 µM (≈ 0.377 µg/mL)	–	0.4 µM (≈ 0.126 µg/mL)	0.06 µM (≈ 0.0189 µg/mL)	7 µM (≈ 2.2 µg/mL)	7 µM (≈ 2.2 µg/mL)	1.1 µM (≈ 0.346 µg/mL)	Cc1cc(CCCCCOc2ccc(C3=NCCO3)cc2)on1	9.9 µM	MIC (rhinovirus A1B [20]): inactive; MIC (rhinovirus A25 [21]): inactive
–	–	–	–	–	–	–	0.7 µM (≈ 0.252 µg/mL)	–	–	–	3.49	–	–	1.8 µM (≈ 0.647 µg/mL)	–	0.04 µM (≈ 0.0144 µg/mL)	Cc1cc(CCCCCOc2ccc(C3=NCCO3)cc2[N+](=O)[O-])on1	3.9 µM	MIC (rhinovirus A2 [23]): 0.06 µM (≈ 0.0216 µg/mL); MIC (rhinovirus A21 [24]): 0.06 µM (≈ 0.0216 µg/mL); MIC (rhinovirus B14 [25]): 1.8 µM (≈ 0.647 µg/mL); MIC (rhinovirus A89 [26]): 0.06 µM (≈ 0.0216 µg/mL); MIC (rhinovirus A25 [27]): 1.9 µM (≈ 0.683 µg/mL); MIC (rhinovirus B86 [28]): 2 µM (≈ 0.719 µg/mL); MIC (Human rhinovirus 1A [29]): 0.9 µM (≈ 0.323 µg/mL); MIC (rhinovirus A50 [30]): 0.2 µM (≈ 0.0719 µg/mL); MIC (rhinovirus A41 [31]): 2 µM (≈ 0.719 µg/mL); MIC (rhinovirus A22 [32]): 0.1 µM (≈ 0.0359 µg/mL); MIC (rhinovirus A1B [33]): 0.2 µM (≈ 0.0719 µg/mL); MIC (rhinovirus B6 [34]): 1.6 µM (≈ 0.575 µg/mL); MIC (rhinovirus A30 [35]): 0.1 µM (≈ 0.0359 µg/mL); MIC (rhinovirus A67 [36]): 0.2 µM (≈ 0.0719 µg/mL); MIC (rhinovirus A15 [37]): 0.3 µM (≈ 0.108 µg/mL)
